Reference: ChEMBL document CHEMBL1275595, “Antimicrobial activity of a halocidin-derived peptide resistant to attacks by proteases” (2010)
Calls of active or inactive are those of the source. The rule behind the calls is not given here. Bridge positions count the residues as written; N and C are the ends. Peptide text beside a SMILES is read from it. I, II: the chains in the order shown.

Each compound was assayed on Staphylococcus aureus (assay: Antimicrobial activity against methicillin-resistant Staphylococcus aureus CCARM 3696 by radial diffusion assay).
Type: functional, organism-based
How it was run: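 Radial diffusion. Washed mid-log MRSA (4 × 10^6 CFU) was mixed into 10 ml underlay of 1% agarose and 0.03% TSB in 9 mM NaP/1 mM sodium citrate, pH 7.4. Wells 3 mm wide received 5 μl of peptide at 200 μg/ml in 0.01% acetic acid. After 3 h at 37°C, a 1% agarose/6% TSB overlay was added and plates were incubated overnight. Clear zone diameter was read in units, 0.1 mm = 1 unit.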
`CC(C)C[C@H](NC(=O)CNC(=O)[C@H](Cc1cnc[nH]1)NC(=O)[C@H](Cc1cnc[nH]1)NC(=O)[C@H](CC(C)C)NC(=O)[C@H](CC(C)C)NC(=O)[C@H](C)NC(=O)[C@H](CCCCN)NC(=O)[C@H](CCCCN)NC(=O)[C@H](Cc1c[nH]c2ccccc12)NC(=O)[C@@H](N)CCCCN)C(=O)N[C@@H](CC(N)=O)C(=O)N[C@@H](CSSC[C@H](NC(=O)[C@H](CC(N)=O)NC(=O)[C@H](CC(C)C)NC(=O)CNC(=O)[C@H](Cc1cnc[nH]1)NC(=O)[C@@H](N)Cc1cnc[nH]1)C(=O)N[C@@H](C)C(=O)N[C@@H](CCCCN)C(=O)NCC(=O)N[C@H](C(=O)N[C@@H](CC(C)C)C(=O)N[C@@H](C)C(N)=O)C(C)C)C(=O)N[C@@H](C)C(=O)N[C@@H](CCCCN)C(=O)NCC(=O)N[C@H](C(=O)N[C@@H](CC(C)C)C(=O)N[C@@H](C)C(N)=O)C(C)C` (I: H-KWKKALLHHGLNCAKGVLA-NH2 / II: H-HHGLNCAKGVLA-NH2; disulfide I:13-II:6) was tested, and the Activity was “Active”. `CC(C)C[C@H](NC(=O)CNC(=O)[C@H](Cc1cnc[nH]1)NC(=O)[C@H](Cc1cnc[nH]1)NC(=O)[C@H](CC(C)C)NC(=O)[C@H](CC(C)C)NC(=O)[C@H](C)NC(=O)[C@H](CCCCN)NC(=O)[C@H](CCCCN)NC(=O)[C@H](Cc1c[nH]c2ccccc12)NC(=O)[C@@H](N)CCCCN)C(=O)N[C@@H](CC(N)=O)C(=O)N[C@@H](CSSC[C@H](NC(=O)[C@H](CC(N)=O)NC(=O)[C@H](CC(C)C)NC(=O)CNC(=O)[C@H](Cc1cnc[nH]1)NC(=O)[C@H](Cc1cnc[nH]1)NC(=O)[C@H](CC(C)C)NC(=O)[C@H](CC(C)C)NC(=O)[C@H](C)NC(=O)[C@H](CCCCN)NC(=O)[C@@H](N)CCCCN)C(=O)N[C@@H](C)C(=O)N[C@@H](CCCCN)C(=O)NCC(=O)N[C@H](C(=O)N[C@@H](CC(C)C)C(=O)N[C@@H](C)C(N)=O)C(C)C)C(=O)N[C@@H](C)C(=O)N[C@@H](CCCCN)C(=O)NCC(=O)N[C@H](C(=O)N[C@@H](CC(C)C)C(=O)N[C@@H](C)C(N)=O)C(C)C` (I: H-KWKKALLHHGLNCAKGVLA-NH2 / II: H-KKALLHHGLNCAKGVLA-NH2; disulfide I:13-II:11) was tested, and the Activity was “Active”. With `CC(C)C[C@H](NC(=O)CNC(=O)[C@H](Cc1cnc[nH]1)NC(=O)[C@H](Cc1cnc[nH]1)NC(=O)[C@H](CC(C)C)NC(=O)[C@H](CC(C)C)NC(=O)[C@H](C)NC(=O)[C@H](CCCCN)NC(=O)[C@@H](N)CCCCN)C(=O)N[C@@H](CC(N)=O)C(=O)N[C@@H](CSSC[C@H](NC(=O)[C@H](CC(N)=O)NC(=O)[C@H](CC(C)C)NC(=O)CNC(=O)[C@H](Cc1cnc[nH]1)NC(=O)[C@@H](N)Cc1cnc[nH]1)C(=O)N[C@@H](C)C(=O)N[C@@H](CCCCN)C(=O)NCC(=O)N[C@H](C(=O)N[C@@H](CC(C)C)C(=O)N[C@@H](C)C(N)=O)C(C)C)C(=O)N[C@@H](C)C(=O)N[C@@H](CCCCN)C(=O)NCC(=O)N[C@H](C(=O)N[C@@H](CC(C)C)C(=O)N[C@@H](C)C(N)=O)C(C)C` (I: H-KKALLHHGLNCAKGVLA-NH2 / II: H-HHGLNCAKGVLA-NH2; disulfide I:11-II:6) the Activity was “inactive”. In the case of `CC(C)C[C@H](NC(=O)CNC(=O)[C@H](Cc1cnc[nH]1)NC(=O)[C@H](Cc1cnc[nH]1)NC(=O)[C@H](CC(C)C)NC(=O)[C@H](CC(C)C)NC(=O)[C@H](C)NC(=O)[C@H](CCCCN)NC(=O)[C@H](CCCCN)NC(=O)[C@H](Cc1c[nH]c2ccccc12)NC(=O)[C@@H](N)CCCCN)C(=O)N[C@@H](CC(N)=O)C(=O)N[C@@H](CSSC[C@H](NC(=O)[C@H](CC(N)=O)NC(=O)[C@H](CC(C)C)NC(=O)CNC(=O)[C@H](Cc1cnc[nH]1)NC(=O)[C@H](Cc1cnc[nH]1)NC(=O)[C@@H](N)CC(C)C)C(=O)N[C@@H](C)C(=O)N[C@@H](CCCCN)C(=O)NCC(=O)N[C@H](C(=O)N[C@@H](CC(C)C)C(=O)N[C@@H](C)C(N)=O)C(C)C)C(=O)N[C@@H](C)C(=O)N[C@@H](CCCCN)C(=O)NCC(=O)N[C@H](C(=O)N[C@@H](CC(C)C)C(=O)N[C@@H](C)C(N)=O)C(C)C` (I: H-KWKKALLHHGLNCAKGVLA-NH2 / II: H-LHHGLNCAKGVLA-NH2; disulfide I:13-II:7), the Activity is reported as “Active”.
